Screening results as filed in PubChem.
CCR6 antag = CCR6 receptor antagonists, primary screen, cell-based, CHO-K1, luminescence, beta-arrestin, uHTS; CHO-K1 CCR6 PathHunter beta-arrestin, CCL20-stimulated; inhibition, % at 20 µM; actives 0.49% (n = 340,000);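 active = compounds whose inhibition of the agonist-driven luminescence signal at 20 µM reaches about 50%, limit read from the data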;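 also: cells stimulated with CCL20 at 14 nM final; plate controls were DMSO with CCL20 for no effect and DMSO without agonist for full effect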
APJ antag = antagonists of human apelin receptor APJ, primary screen, CHO-K1 cells, beta-arrestin complementation, luminescence. P35414. inhibition, % at 20 µM. actives 0.32% (n = 330,000);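 active = inhibition above about 40% at 20 µM, limit read from the data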;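 also: cells challenged with 10 nM apelin-13 agonist together with compound; plate controls were apelin-13 plus DMSO wells for no effect and DMSO wells lacking apelin-13 for full effect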
CXCR6 block = CXCR6 receptor inhibitors, primary screen, cell-based, beta-arrestin, luminescence, CHO-K1 PathHunter, 1536-well | inhibition, % at 20 µM | actives 0.36% (n = 360,000); in the data active = inhibition above about 34%, passing the limit was not always enough;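 also: antagonist mode with CXCL16 agonist at 10 nM final; 0% = 10 nM CXCL16 with DMSO and 100% = unstimulated wells without agonist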
APJ ag = agonists of human apelin receptor APJ, primary screen, CHO-K1 cells, PathHunter beta-arrestin, luminescence; AID 2520, 2010; activation, % at 20 µM; 0% DMSO wells, 100% apelin; actives 0.11% (n = 330,000);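 active = activation more than six SD over the plate average, tested at 20 µM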;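 also: 0% = DMSO alone and 100% = apelin-13 at 10 nM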
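Material: engineered CHO-K1 APJ arrestin reporter cells; amount: 1000 CHO-K1 reporter cells seeded per well; incubation: compound stimulation 90 min at 25 °C, detection 60 min; signal: luminescent beta-gal fragment complementation, chemiluminescent substrate; read-out basis: APJ agonist activity; controls: DMSO-only wells as negative, 10 nM Apelin-13 as positive control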
EBI2 block = EBI2 receptor antagonists, beta-arrestin recruitment, primary screen, cell-based, luminescence, 7a,25-OHC stimulation, uHTS. G-protein coupled receptor 183 (Homo sapiens), P32249. 7a,25-OHC stimulated. inhibition, % at 5 µM. actives 0.81% (n = 360,000). AID 651636, 2012; in the data active = inhibition above about 38%;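 also: enzyme fragment complementation signal reports receptor beta-arrestin coupling in cells; 0% = agonist plus DMSO wells and 100% = wells without agonist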
Target sequence (P32249 whole entry, looked up, the tested form may be a part): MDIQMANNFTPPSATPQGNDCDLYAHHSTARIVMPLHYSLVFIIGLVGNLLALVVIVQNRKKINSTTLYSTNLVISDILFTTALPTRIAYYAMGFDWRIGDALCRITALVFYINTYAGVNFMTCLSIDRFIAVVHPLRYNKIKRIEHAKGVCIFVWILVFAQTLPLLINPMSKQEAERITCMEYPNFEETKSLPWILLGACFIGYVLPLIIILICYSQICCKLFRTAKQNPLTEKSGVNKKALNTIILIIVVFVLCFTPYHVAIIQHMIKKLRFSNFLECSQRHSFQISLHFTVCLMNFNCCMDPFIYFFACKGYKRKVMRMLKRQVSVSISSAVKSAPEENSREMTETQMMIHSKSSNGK
EBI2 conf = EBI2 antagonist hit retest, beta-arrestin, confirmation, cell-based, single concentration, luminescence, 7a,25-OHC stimulation; shares compounds with EBI2 block; 7a,25-OHC antagonism; inhibition, % at 5 µM; actives 29% (n = 2,400); AID 651997, 2013;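 active = inhibition of at least 50%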
EBI2 ag = EBI2 agonist activity of antagonist hits, confirmation, counter-screen for EBI2 antagonist project, cell-based, single concentration, agonist mode, luminescence; activation, % at 5 µM; EBI2-expressing cells, 60 min; 0% vehicle, 100% 7α,25-dihydroxycholesterol control; shares compounds with EBI2 block; 2,400 tested, under 10 active; AID 652000, 2013;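 active = activation of at least 50%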
bGal cs = E. coli beta-galactosidase enzyme inhibition, confirmation, counter-screen for EBI2 antagonist project, biochemical, luminescence, single concentration; inhibition, % at 5 µM; AID 652176, 2013; actives 1% (n = 2,400); purified beta-galactosidase, luminescent Galacton Star, 15 min; shares compounds with EBI2 block;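 active = replicate-average signal at least 3 plate SD below neutral wells, shown as high inhibition, flagging enzyme-inhibiting false positives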;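 also: 0% = DMSO wells with enzyme and 100% = wells lacking enzyme; higher means stronger loss of beta-gal luminescence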
The depositor's hits bear a star; · = no result given. This is a sample that favours compounds with a hit; in the whole collection about 1.5% have one here.

SMILES	CCR6 antag	APJ antag	CXCR6 block	APJ ag	EBI2 block	EBI2 conf	EBI2 ag	bGal cs
O=C(NCc1ccc(Cl)cc1)C1CCN(S(=O)(=O)c2ccc(F)cc2)CC1	12	-4	-3	-2	51*	16	0	-10
O=C(c1cccs1)N1CCC(c2nc3c(nnn3Cc3c(Cl)cccc3Cl)c(=O)[nH]2)CC1	12	1	-7	4	-4	·	·	·
Cc1ccc([N+](=O)[O-])c(NC(=O)COC(=O)C2CC3CCCC(C2)C3=O)c1C (centres undefined)	6	1	2	2	-4	·	·	·
COc1ccc(C(=O)Cn2c(C(=O)/C=C/c3ccccc3)nc3ccccc32)cc1	30	3	23	-3	53*	47	0	6
COC(=O)c1cc(C(=O)OC)n(Cc2ccc(C)cc2)c1C	14	15	-2	-3	17	·	·	·
Cc1sc2ncnc(N3CCC(C(=O)NNC(=O)COc4ccc(Cl)cc4)CC3)c2c1C	-10	·	-7	·	51*	36	1	7
CC(C)C[C@H](N)c1nnc(S(=O)(=O)Cc2cccc(F)c2)o1	13	-1	13	0	-4	·	·	·
CC(C)c1ccc(/C=C/C(=O)N2CCOCC2)cc1	13	2	-6	-3	30	·	·	·
CCOC(=O)c1cnc2ccc(OC)cc2c1Nc1ccc(N2CCN(C)CC2)cc1	17	11	-8	-2	41*	53*	2	0
CCOc1ccc(S(=O)(=O)N2CCN(C(=O)c3cc4ccccc4o3)CC2)cc1	35	-5	0	0	86*	56*	2	9
COc1ccc2oc(C(=O)N3CCN(C(c4ccccc4)c4ccccc4)CC3)c(C)c2c1	20	10	5	-1	92*	68*	3	8
COc1cc(SC)ccc1C(=O)N1CCN(S(=O)(=O)/C=C/c2ccccc2)CC1	5	-4	-4	-3	65*	24	-2	-10
CN(CC(=O)Nc1ccc(F)cc1)C(=O)COC(=O)CNC(=O)c1sc2ccccc2c1Cl	4	19	-4	-3	4	·	·	·
CCc1ccc(CN(C)C(=O)c2cc(=O)c3ccccc3o2)cc1	9	8	8	-3	86*	65*	0	-11
Cc1ccc(C)c(NC(=S)Nc2cccc3cnccc23)c1	-2	-72	-27	0	0	·	·	·
COC(=O)CCSc1cc(NCCOC(C)=O)c([N+](=O)[O-])c2nonc12	33	21	27	-3	2	·	·	·
CCOC(=O)N1CCN(C(=O)c2ccc3c(c2)sc2nc(-c4ccc(OC)cc4)cn23)CC1	7	-32	2	-2	7	·	·	·
Cc1ccc2nc(C(C)(C)C)c(Cc3ccsc3)n2c1	·	·	22	·	12	·	·	·
C[C@@H](C(=O)Nc1ccc2ccccc2c1)[C@@H]1C[C@@]1(C)[C@@H](NC(=O)c1cnccn1)c1ccccc1	17	9	7	-6	75*	42	-2	-13
COc1ccc(-c2nc(N)nc(C)c2-c2ccc(Cl)cc2)c(O)c1	2	17	1	-1	80*	62*	1	2
Cc1ccc(S(=O)(=O)N2CCOCC2)cc1C(=O)N1CCN(c2ncccn2)CC1	9	7	0	-1	-21	·	·	·
CCCS(=O)(=O)c1ncc(Cl)c(C(=O)Nc2ccc(S(=O)(=O)Nc3ncccn3)cc2)n1	-5	9	-5	-3	-9	·	·	·
Cc1ccc([C@@H]2C[C@H]3[C@@H](CN2S(=O)(=O)c2ccc(Cl)cc2)C(=O)C[C@@H](c2ccc(Cl)cc2)N3S(=O)(=O)c2ccccc2C)cc1	·	·	5	·	4	·	·	·
O=[N+]([O-])c1c(Nc2ccccc2O)ccc2nonc12	4	-20	2	-4	-4	·	·	·
Nc1c(C(=O)Nc2ccccc2)sc2nc3c(c(-c4ccco4)c12)CCC3	6	-19	10	22	20	·	·	·
SMILES	CCR6 antag	APJ antag	CXCR6 block	APJ ag	EBI2 block	EBI2 conf	EBI2 ag	bGal cs
CN(CC(=O)Nc1ccc(Cl)cc1)C(=O)c1cccc(S(=O)(=O)N2CCN(Cc3ccccc3)CC2)c1	11	-8	-10	13	62*	32	-2	-12
O=C(COC(=O)c1ccc(-n2cnnn2)cc1)c1ccc(Br)cc1	10	-6	-4	0	-4	·	·	·
CCOc1ccc(-n2c(-c3ccco3)nc3c(cnn3-c3ccc(C)cc3)c2=O)cc1	6	-8	10	-1	47*	19	1	6
OC(c1ccccc1)(c1nc(-c2ccccc2)cs1)C(F)(F)F (centres undefined)	·	·	-5	·	13	·	·	·
C=C(C)COc1ccc(-c2nc(N)nc(C)c2-c2ccc(OC)cc2)c(O)c1	2	2	7	-3	44*	22	-1	-14
Cc1ccc2[nH]c(C(=O)N3CCN(C(c4ccccc4)c4ccccc4)CC3)cc2c1	9	-4	2	-2	89*	86*	-1	-11
COc1cc(F)cc(C2=CC(=O)C[C@H](c3ccc(F)cc3)C2)c1	19	14	-1	-4	52*	40	-2	-8
O=C(/C=C/c1ccc2c(c1)OCO2)N1CCN(c2ccc(Cl)cc2)CC1	-12	1	-2	3	47*	29	2	5
Cc1ccc(NS(=O)(=O)c2ccc(NC(=O)CN(c3cc([N+](=O)[O-])ccc3C)S(C)(=O)=O)cc2)c(C)c1	18	-11	5	2	75*	22	-2	-2
Cc1cc(C)c(S(=O)(=O)N2CCN(C(=O)CCn3nc(C)c(C)c3C)CC2)c(C)c1	9	-7	0	0	47*	40	0	-3
Cc1ccc(/C=C/C(=O)N2CCN(S(=O)(=O)/C=C/c3ccccc3)CC2)o1	7	-22	5	-3	67*	38	1	5
Cc1ccc(NC(=O)N2CCN(C/C=C/c3ccccc3)CC2)cc1	5	-2	1	1	45*	17	2	4
Cc1ccc(C)c(S(=O)(=O)/N=C2\C=C(NS(=O)(=O)c3ccccc3)C(=O)c3ccccc32)c1	45	37	34	-3	9	·	·	·
